According to ChEMBL document CHEMBL1146871, “Hydrazides of clozapine: a new class of D1 dopamine receptor subtype selective antagonists” (Bioorg Med Chem Lett, 2006):

Legend:
D(2) dopamine receptor [1] = biological target: T1, D(2) dopamine receptor (Homo sapiens, UniProt P14416); assay: Displacement of [3H]methylspiperone from human dopamine D2 receptor expressed in CHO cells; format: cell-based
D(1A) dopamine receptor [2] = biological target: T2, D(1A) dopamine receptor (Homo sapiens, UniProt P21728); assay: Displacement of [3H]SCH 23390 from human dopamine D1 receptor expressed in CHO cells; format: cell-based
D(1A) dopamine receptor [3] = biological target: T2, D(1A) dopamine receptor; assay: Activity at dopamine D1 receptor by cAMP assay; format: functional; settings: for Activity: filed as antagonist
[4] = biological target: T3, Alpha-2A adrenergic receptor (Homo sapiens, UniProt P08913); assay: Binding affinity at adrenergic alpha2A receptor
T3 sequence (P08913 whole entry): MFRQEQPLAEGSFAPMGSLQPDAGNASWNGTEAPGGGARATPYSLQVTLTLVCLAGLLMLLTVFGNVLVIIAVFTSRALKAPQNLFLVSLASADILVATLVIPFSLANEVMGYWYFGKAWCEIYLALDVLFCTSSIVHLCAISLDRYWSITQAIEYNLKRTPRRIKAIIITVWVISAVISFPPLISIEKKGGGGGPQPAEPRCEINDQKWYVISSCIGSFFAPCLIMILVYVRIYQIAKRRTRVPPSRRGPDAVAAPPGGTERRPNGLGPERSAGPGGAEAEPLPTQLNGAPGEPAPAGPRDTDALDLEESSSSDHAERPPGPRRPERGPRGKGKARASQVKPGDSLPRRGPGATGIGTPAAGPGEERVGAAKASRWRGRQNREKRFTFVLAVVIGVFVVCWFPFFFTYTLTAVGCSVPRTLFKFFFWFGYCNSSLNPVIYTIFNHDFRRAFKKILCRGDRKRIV

D(2) dopamine receptor [5] = biological target: T1, D(2) dopamine receptor; assay: Binding affinity at dopamine D2 receptor
Summary of the method: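 Membranes from cells stably expressing D2 receptor (4-7 pmol/mg protein; Ltk- cells in one passage, CHO in another), made by hypotonic lysis and 48,000g spin and stored at -80 °C. Incubated with 0.5 nM [3H]methylspiperone for 1 h at room temperature. Nonspecific binding set by 10 µM (-)-sulpiride. Rapid filtration, then scintillation counting. One-site competition fit; Ki is the mean of separate determinations.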

D(1B) dopamine receptor = D(1B) dopamine receptor (Homo sapiens, UniProt P21918); assay: Binding affinity at dopamine D5 receptor
D(4) dopamine receptor = biological target: T4, D(4) dopamine receptor (Homo sapiens, UniProt P21917); assay: Binding affinity at dopamine D4 receptor
T4 sequence (P21917 whole entry): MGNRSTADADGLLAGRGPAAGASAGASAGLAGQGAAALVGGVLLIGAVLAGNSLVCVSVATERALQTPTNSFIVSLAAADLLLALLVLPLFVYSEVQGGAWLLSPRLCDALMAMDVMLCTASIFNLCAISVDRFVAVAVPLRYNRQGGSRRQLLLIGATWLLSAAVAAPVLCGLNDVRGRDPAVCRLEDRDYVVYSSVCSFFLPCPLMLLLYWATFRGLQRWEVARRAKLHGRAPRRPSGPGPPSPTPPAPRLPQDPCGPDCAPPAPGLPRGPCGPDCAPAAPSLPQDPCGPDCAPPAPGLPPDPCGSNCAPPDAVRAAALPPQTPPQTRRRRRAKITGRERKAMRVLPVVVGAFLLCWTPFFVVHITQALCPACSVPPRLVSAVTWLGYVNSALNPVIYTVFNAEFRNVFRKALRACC

[6] = biological target: 5-hydroxytryptamine receptor 2A (Homo sapiens, UniProt P28223); assay: Binding affinity at 5HT2A receptor
[7] = Cmax in Sprague-Dawley rat plasma at 10 mg/kg, po; format: ADME, organism-based; design: dose 10 mg/kg, route oral
Summary of the method: (§1)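 Single oral dose of 10 mg/kg to two male Sprague-Dawley rats. Blood drawn at several time points. Plasma levels of individual animals, generally within ±25% of the mean, were used to calculate PK parameters.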

[8] = AUC in Sprague-Dawley rat plasma at 10 mg/kg, po; format: ADME, organism-based; design: dose 10 mg/kg, route oral; summary of the method: as §1
[9] = Tmax in Sprague-Dawley rat plasma at 10 mg/kg, po; format: ADME, organism-based; design: dose 10 mg/kg, route oral; summary of the method: as §1

Chain of 5-hydroxytryptamine receptor 2A (P28223 whole entry): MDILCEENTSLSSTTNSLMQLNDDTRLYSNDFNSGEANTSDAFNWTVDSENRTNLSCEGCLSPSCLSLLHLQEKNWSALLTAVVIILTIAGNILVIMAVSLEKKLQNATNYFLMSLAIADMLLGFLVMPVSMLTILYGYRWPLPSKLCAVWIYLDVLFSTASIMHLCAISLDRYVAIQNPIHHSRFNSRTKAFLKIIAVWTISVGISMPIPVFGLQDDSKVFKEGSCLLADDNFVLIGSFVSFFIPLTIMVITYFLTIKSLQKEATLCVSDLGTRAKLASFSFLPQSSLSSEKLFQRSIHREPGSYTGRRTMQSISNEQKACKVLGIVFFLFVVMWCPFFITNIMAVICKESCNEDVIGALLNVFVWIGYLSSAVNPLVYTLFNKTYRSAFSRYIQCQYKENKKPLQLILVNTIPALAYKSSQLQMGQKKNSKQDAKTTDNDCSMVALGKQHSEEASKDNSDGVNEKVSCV
T2 sequence (P21728 whole entry): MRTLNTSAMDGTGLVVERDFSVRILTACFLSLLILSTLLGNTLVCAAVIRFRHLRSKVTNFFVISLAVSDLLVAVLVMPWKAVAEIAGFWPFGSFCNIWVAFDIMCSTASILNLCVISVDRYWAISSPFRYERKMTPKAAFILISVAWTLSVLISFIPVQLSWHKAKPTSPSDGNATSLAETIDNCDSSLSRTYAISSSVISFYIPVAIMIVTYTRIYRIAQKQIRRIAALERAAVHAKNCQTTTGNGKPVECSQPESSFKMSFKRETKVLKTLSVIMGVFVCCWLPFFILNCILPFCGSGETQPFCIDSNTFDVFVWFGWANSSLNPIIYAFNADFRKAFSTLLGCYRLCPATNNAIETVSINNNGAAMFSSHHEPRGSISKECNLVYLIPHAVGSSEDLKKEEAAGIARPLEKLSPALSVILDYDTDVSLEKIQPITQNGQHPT
Chain of D(1B) dopamine receptor (P21918 whole entry): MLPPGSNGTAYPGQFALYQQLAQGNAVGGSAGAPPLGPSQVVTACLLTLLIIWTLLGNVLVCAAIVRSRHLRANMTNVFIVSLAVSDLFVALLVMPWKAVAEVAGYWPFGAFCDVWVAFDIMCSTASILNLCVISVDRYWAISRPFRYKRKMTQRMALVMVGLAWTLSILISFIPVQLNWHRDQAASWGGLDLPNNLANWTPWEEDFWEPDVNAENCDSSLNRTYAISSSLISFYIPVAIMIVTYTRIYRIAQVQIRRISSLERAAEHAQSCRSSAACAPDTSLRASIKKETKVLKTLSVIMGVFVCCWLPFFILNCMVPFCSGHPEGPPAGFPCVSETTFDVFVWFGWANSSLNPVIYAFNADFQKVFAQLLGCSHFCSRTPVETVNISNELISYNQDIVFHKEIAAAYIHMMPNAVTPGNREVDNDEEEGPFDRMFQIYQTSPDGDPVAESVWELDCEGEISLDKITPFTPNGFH
T1 sequence (P14416 whole entry): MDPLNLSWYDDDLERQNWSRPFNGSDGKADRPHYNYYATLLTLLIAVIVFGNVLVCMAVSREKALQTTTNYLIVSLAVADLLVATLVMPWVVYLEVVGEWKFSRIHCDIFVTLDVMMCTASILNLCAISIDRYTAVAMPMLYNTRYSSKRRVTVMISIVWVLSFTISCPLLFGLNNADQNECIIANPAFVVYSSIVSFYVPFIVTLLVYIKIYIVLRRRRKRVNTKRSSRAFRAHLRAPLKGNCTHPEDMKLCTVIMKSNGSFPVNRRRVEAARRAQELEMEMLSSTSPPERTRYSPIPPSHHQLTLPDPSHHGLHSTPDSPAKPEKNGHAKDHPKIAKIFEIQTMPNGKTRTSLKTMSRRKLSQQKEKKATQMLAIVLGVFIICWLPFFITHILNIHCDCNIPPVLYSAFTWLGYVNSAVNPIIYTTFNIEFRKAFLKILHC

Structure (SMILES)	Ki (D(2) dopamine receptor [1]) [µM]	Ki (D(1A) dopamine receptor [2]) [µM]	other results
CN1CCN(C2=Nc3cc(Cl)ccc3N(NC(=O)c3ccccc3-n3ccnc3)c3ccccc32)CC1	3	0.088	–
CN1CCN(C2=Nc3cc(Cl)ccc3N(NC(=O)C(F)(F)F)c3ccccc32)CC1	1.9	0.086	–
CN1CCN(C2=Nc3cc(Cl)ccc3N(NC(=O)c3ccccc3N3CCN(C)CC3)c3ccccc32)CC1	3.77	0.237	–
CN1CCN(C2=Nc3cc(Cl)ccc3N(NC(=O)c3ccccc3Oc3ccccc3)c3ccccc32)CC1	0.431	0.051	–
CN1CCN(C2=Nc3cc(Cl)ccc3N(NC(=O)c3cccc(Cl)c3)c3ccccc32)CC1	0.181	0.004	–
CN1CCN(C2=Nc3cc(Cl)ccc3N(NC(=O)c3c(Cl)cccc3Cl)c3ccccc32)CC1	0.24	0.0034	–
CN1CCN(C2=Nc3cc(Cl)ccc3N(NC(=O)c3cccc(I)c3)c3ccccc32)CC1	0.35	0.0036	–
Cc1cccc(N)c1C(=O)NN1c2ccc(Cl)cc2N=C(N2CCN(C)CC2)c2ccccc21	1.02	0.0032	Kb (D(1A) dopamine receptor [3]): 0.0067 µM; Activity (D(1A) dopamine receptor [3]): Antagonist; Ki [4]: 0.456 µM; Ki (D(2) dopamine receptor [5]): 1.02 µM; Ki (D(1B) dopamine receptor): 0.058 µM; Ki (D(4) dopamine receptor): 4.85 µM; Ki [6]: 0.0029 µM
CN1CCN(C2=Nc3cc(Cl)ccc3N(NC(=O)c3ccccc3NC3CCCCC3)c3ccccc32)CC1	3.82	0.062	–
Cc1ccc(C(=O)NN2c3ccc(Cl)cc3N=C(N3CCN(C)CC3)c3ccccc32)cc1	1.52	0.0077	–
CCOc1c(C(=O)NN2c3ccc(Cl)cc3N=C(N3CCN(C)CC3)c3ccccc32)sc2ccccc12	0.196	0.028	–
COc1cccc(C(=O)NN2c3ccc(Cl)cc3N=C(N3CCN(C)CC3)c3ccccc32)c1	1.13	0.013	–
CN1CCN(C2=Nc3cc(Cl)ccc3N(NC(=O)CCC3CCCC3)c3ccccc32)CC1	1.95	0.111	–
CN1CCN(C2=Nc3cc(Cl)ccc3N(NC(=O)c3ccc(Br)cc3)c3ccccc32)CC1	2.39	0.014	–
Cc1cccc(C(=O)NN2c3ccc(Cl)cc3N=C(N3CCN(C)CC3)c3ccccc32)c1	0.517	0.003	–
Cc1cccc(C)c1C(=O)NN1c2ccc(Cl)cc2N=C(N2CCN(C)CC2)c2ccccc21	0.287	0.003	Kb (D(1A) dopamine receptor [3]): 0.0028 µM; Activity (D(1A) dopamine receptor [3]): Antagonist; Ki [4]: 0.791 µM; Ki (D(2) dopamine receptor [5]): 0.287 µM; Ki (D(1B) dopamine receptor): 0.031 µM; Ki (D(4) dopamine receptor): 1.87 µM; Ki [6]: 0.0022 µM
CN1CCN(C2=Nc3cc(Cl)ccc3N(NC(=O)C3CCC3)c3ccccc32)CC1	–	0.15	–
CN1CCN(C2=Nc3cc(Cl)ccc3N(NC(=O)c3nccc4ccccc34)c3ccccc32)CC1	0.484	0.023	–
CN1CCN(C2=Nc3cc(Cl)ccc3N(NC(=O)c3cnn(-c4ccccc4)c3C(F)(F)F)c3ccccc32)CC1	2.08	0.03	–
CN1CCN(C2=Nc3cc(Cl)ccc3N(NC(=O)c3sccc3-c3ccccc3)c3ccccc32)CC1	0.078	0.039	–
CN1CCN(C2=Nc3cc(Cl)ccc3N(NC(=O)C(C)(C)C)c3ccccc32)CC1	–	0.098	–
CN1CCN(C2=Nc3cc(Cl)ccc3N(NC(=O)c3cccnc3Cl)c3ccccc32)CC1	0.63	0.011	–
COc1cccc(OC)c1C(=O)NN1c2ccc(Cl)cc2N=C(N2CCN(C)CC2)c2ccccc21	0.34	0.0016	Kb (D(1A) dopamine receptor [3]): 0.0007 µM; Activity (D(1A) dopamine receptor [3]): Antagonist; Ki [4]: 0.169 µM; Ki (D(2) dopamine receptor [5]): 0.34 µM; Ki (D(1B) dopamine receptor): 0.038 µM; Cmax [7]: 0.802 µg/mL; Ki (D(4) dopamine receptor): 1.81 µM; AUC [8]: 2.67 µg·h/mL; Tmax [9]: 30 min; Ki [6]: 0.0138 µM
CN1CCN(C2=Nc3cc(Cl)ccc3N(NC(=O)c3cc(Cl)cc(Cl)c3)c3ccccc32)CC1	0.608	0.024	–
CCCC(=O)NN1c2ccc(Cl)cc2N=C(N2CCN(C)CC2)c2ccccc21	0.4	0.154	–
CCOc1csc(C(=O)NN2c3ccc(Cl)cc3N=C(N3CCN(C)CC3)c3ccccc32)c1	0.18	0.01	–
CC(=O)NN1c2ccc(Cl)cc2N=C(N2CCN(C)CC2)c2ccccc21	–	0.494	–

Structure (SMILES)	Ki (D(2) dopamine receptor [1]) [µM]	Ki (D(1A) dopamine receptor [2]) [µM]	other results
CN1CCN(C2=Nc3cc(Cl)ccc3N(NC(=O)c3ccccc3N3CCCCC3)c3ccccc32)CC1	0.215	0.0078	–
CN1CCN(C2=Nc3cc(Cl)ccc3N(NC(=O)CCc3ccccc3)c3ccccc32)CC1	0.621	0.079	–
CN1CCN(C2=Nc3cc(Cl)ccc3N(NC(=O)c3ccccc3)c3ccccc32)CC1	1.15	0.157	–
CN1CCN(C2=Nc3cc(Cl)ccc3N(NC(=O)c3ccccc3F)c3ccccc32)CC1	0.374	0.012	–
CN1CCN(C2=Nc3cc(Cl)ccc3N(NC(=O)c3c(Cl)cc(Cl)cc3Cl)c3ccccc32)CC1	0.39	0.004	–
CN1CCN(C2=Nc3cc(Cl)ccc3N(NC(=O)c3ccc(Cl)cc3)c3ccccc32)CC1	9.25	0.035	–
CN1CCN(C2=Nc3cc(Cl)ccc3N(NC(=O)c3cccs3)c3ccccc32)CC1	1.47	0.014	–
CN1CCN(C2=Nc3cc(Cl)ccc3N(NC(=O)c3c(F)cccc3C(F)(F)F)c3ccccc32)CC1	0.383	0.0025	Kb (D(1A) dopamine receptor [3]): 0.0023 µM; Activity (D(1A) dopamine receptor [3]): Antagonist; Ki [4]: 2 µM; Ki (D(2) dopamine receptor [5]): 0.383 µM; Ki (D(1B) dopamine receptor): 0.007 µM; Ki (D(4) dopamine receptor): 2 µM; Ki [6]: 0.0012 µM
CN1CCN(C2=Nc3cc(Cl)ccc3N(NC(=O)c3ccc4ccccc4c3)c3ccccc32)CC1	1.31	0.0074	–
CN1CCN(C2=Nc3cc(Cl)ccc3N(NC(=O)c3c(N)cccc3C(F)(F)F)c3ccccc32)CC1	0.092	0.007	–
CN1CCN(C2=Nc3cc(Cl)ccc3N(NC(=O)c3cccc(F)c3)c3ccccc32)CC1	0.921	0.047	–
COc1ccc(C(=O)NN2c3ccc(Cl)cc3N=C(N3CCN(C)CC3)c3ccccc32)cc1	3	0.047	–
CN1CCN(C2=Nc3cc(Cl)ccc3N(NC(=O)c3ccon3)c3ccccc32)CC1	0.46	0.022	–
CN1CCN(C2=Nc3cc(Cl)ccc3N(NC(=O)c3cnc4ccccc4c3)c3ccccc32)CC1	–	0.028	–
CCCC(CCC)C(=O)NN1c2ccc(Cl)cc2N=C(N2CCN(C)CC2)c2ccccc21	1.85	0.0256	–
CN1CCN(C2=Nc3cc(Cl)ccc3N(N)c3ccccc32)CC1	0.647	0.28	–
CN1CCN(C2=Nc3cc(Cl)ccc3N(NC(=O)c3ccco3)c3ccccc32)CC1	0.837	0.015	–
CN1CCN(C2=Nc3cc(Cl)ccc3N(NC(=O)c3ccc4ccccc4n3)c3ccccc32)CC1	0.931	0.01	–
CN1CCN(C2=Nc3cc(Cl)ccc3N(NC(=O)c3ccc(C(F)(F)F)cc3)c3ccccc32)CC1	–	0.068	–
CN1CCN(C2=Nc3cc(Cl)ccc3N(NC(=O)c3ccsc3)c3ccccc32)CC1	3	0.009	–
CCOc1ccc2ccccc2c1C(=O)NN1c2ccc(Cl)cc2N=C(N2CCN(C)CC2)c2ccccc21	0.274	0.065	–
CN1CCN(C2=Nc3cc(Cl)ccc3N(NC(=O)c3c(N)cccc3Cl)c3ccccc32)CC1	0.496	0.0026	Kb (D(1A) dopamine receptor [3]): 0.0017 µM; Activity (D(1A) dopamine receptor [3]): Antagonist; Ki [4]: 0.327 µM; Ki (D(2) dopamine receptor [5]): 0.496 µM; Ki (D(1B) dopamine receptor): 0.053 µM; Ki (D(4) dopamine receptor): 0.808 µM; Ki [6]: 0.0009 µM
CN1CCN(C2=Nc3cc(Cl)ccc3N(NC(=O)/C=C/c3ccccc3)c3ccccc32)CC1	1.6	0.103	–
CN1CCN(C2=Nc3cc(Cl)ccc3N(NC(=O)C3CCCCC3)c3ccccc32)CC1	1.78	0.042	–
CN1CCN(C2=Nc3cc(Cl)ccc3N(NC(=O)c3ccc(Cl)c(Cl)c3)c3ccccc32)CC1	6.39	0.012	–
COc1ccc(CCC(=O)NN2c3ccc(Cl)cc3N=C(N3CCN(C)CC3)c3ccccc32)cc1Cl	0.582	0.056	–
